In publication PMC10427982 (eBioMedicine, 2023):
Marks after values point to notes of the source that are not given here.

Experiments:
[1] = after remdesivir 30 mg/kg i.v.; cited from earlier work
[2] = system: human airway epithelial cells (HAE); conditions: cited from earlier work
human ENT1 = conditions: cited from earlier work
[3] = lactating rats administered molnupiravir; cited from earlier work
[4] = Multisite microdialysis pharmacokinetics after molnupiravir; assay type: in vivo, rat
Outline: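 Pregnant Sprague–Dawley rats (gestation day 16, 300 ± 50 g), fasted 12 h, under urethane anaesthesia (1 g/kg i.p.). Test compound in normal saline, with the ENT inhibitor in 10% DMSO/90% PEG-400, given together via the femoral vein. Microdialysis probes sit in the jugular vein, fetus, placenta and amniotic fluid, perfused with ACD solution. Dialysates are collected every 20 min for 6 h and assayed by UHPLC-MS/MS. n = 6, mean ± SEM.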

[5] = animal models; cited from earlier work
human ENT2 = conditions: cited from earlier work
[6] = single and multiple doses; cited from earlier work
[7] = Multisite microdialysis pharmacokinetics after molnupiravir; assay type: in vivo, rat; remark: listed apart in the source
Outline: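 Pregnant Sprague–Dawley rats at gestation day 16 (300 ± 50 g), fasted 12 h and anaesthetised with urethane 1 g/kg i.p. Test compound in normal saline given alone via femoral vein catheter. Unbound drug and metabolite sampled by microdialysis in jugular vein, fetus, placenta and amniotic fluid, perfused with citrate-dextrose solution. Dialysates every 20 min over 6 h, UHPLC-MS/MS. Ratios taken as AUC quotients ×100%. n = 6, mean ± SEM.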

[8] = cited from earlier work
[9] = amniotic fluid, + NBMPR 10 mg/kg i.v.
[10] = placenta, + NBMPR 10 mg/kg i.v.
[11] = amniotic fluid, molnupiravir 100 mg/kg i.v. alone
[12] = blood, molnupiravir 100 mg/kg i.v. alone
[13] = fetus, molnupiravir 100 mg/kg i.v. alone
[14] = placenta, molnupiravir 100 mg/kg i.v. alone
[15] = female, Sprague-Dawley, rat, amniotic fluid, iv, 100 mg/kg, with NBMPR (ENT inhibitor) 10 mg/kg i.v., co-administered
[16] = female, Sprague-Dawley, rat, blood, iv, 100 mg/kg, with NBMPR (ENT inhibitor) 10 mg/kg i.v., co-administered
[17] = female, Sprague-Dawley, rat, fetus, iv, 100 mg/kg, with NBMPR (ENT inhibitor) 10 mg/kg i.v., co-administered
[18] = female, Sprague-Dawley, rat, placenta, iv, 100 mg/kg, with NBMPR (ENT inhibitor) 10 mg/kg i.v., co-administered
[19] = female, Sprague-Dawley, rat, amniotic fluid dialysate, iv, 100 mg/kg
[20] = female, Sprague-Dawley, rat, blood dialysate, iv, 100 mg/kg
[21] = female, Sprague-Dawley, rat, fetus dialysate, iv, 100 mg/kg
[22] = female, Sprague-Dawley, rat, placenta dialysate, iv, 100 mg/kg

For `N#C[C@@]1(c2ccc3c(N)ncnn23)O[C@H](CO)[C@@H](O)[C@H]1O` [GS-441524], the “Transfer ratio from mother to amniotic fluid” value [1] is listed as 0.71 ± 0.19, the “Transfer ratio from mother to fetus” value [1] is listed as 0.51 ± 0.18 and the “Transfer ratio from mother to placenta” value [1] is listed as 0.35 ± 0.09. For the same molecule, the EC50 [2] was 180 nM.

For `O=c1nc(NO)ccn1[C@@H]1O[C@H](CO)[C@@H](O)[C@H]1O` [NHC, β-D-N4-hydroxycytidine], the Interaction with transporter (human ENT1) is given as “interacts”, the “Detection in plasma of nursing pups” value [3] is given as “can be detected” and the “AUCtissue/AUCblood (biodistribution ratio)” value [4, 9] is given as 0.19 ± 0.05. The Cmax [4, 9] was 4.21 ± 0.44 ^d μg/mL, the MRT [4, 9] was 4.9 ± 1.28 h and the Tmax [4, 9] was 100 ± 14 ^d min. For the same molecule, the t1/2 [4, 9] was 181 ± 56 ^d min, the Cmax ([4]; blood, + NBMPR 10 mg/kg i.v.) was 97260 ± 24950 ng/mL and the MRT ([4]; blood, + NBMPR 10 mg/kg i.v.) was 0.933 ± 0.1 h. For the same molecule, the t1/2 ([4]; blood, + NBMPR 10 mg/kg i.v.) was 66 ± 3 min, the “AUCtissue/AUCblood (biodistribution ratio)” value ([4]; fetus, + NBMPR 10 mg/kg i.v.) was 0.27 ± 0.07 and the Cmax ([4]; fetus, + NBMPR 10 mg/kg i.v.) was 4.69 ± 1.92 ^d μg/mL. The MRT ([4]; fetus, + NBMPR 10 mg/kg i.v.) was 12.7 ± 4.25 h, the Tmax ([4]; fetus, + NBMPR 10 mg/kg i.v.) was 93 ± 16 ^d min and the t1/2 ([4]; fetus, + NBMPR 10 mg/kg i.v.) was 507 ± 178 ^d min. For the same molecule, the “AUCtissue/AUCblood (biodistribution ratio)” value [4, 10] was 0.14 ± 0.06, the Cmax [4, 10] was 2.95 ± 0.97 ^d μg/mL and the MRT [4, 10] was 4.18 ± 1.08 h. The Tmax [4, 10] was 106 ± 12 ^d min, the t1/2 [4, 10] was 157 ± 56 ^d min and the Bioavailability [5] was “poor bioavailability”. The Interaction with transporter (human ENT2) was “interacts”, the “Median Tmax in plasma” value [6] was 1 h and the “Concentration in dialysate sample (representative chromatogram)” value (from here on “Concentration in dialysate sample”) ([7]; amniotic fluid dialysate, 60 min after administration) was 10.05 ng/mL. The “AUCtissue/AUCblood (biodistribution ratio)” value [7, 11] was 0.19 ± 0.03, the Cmax [7, 11] was 4.78 ± 0.83 ^b μg/mL and the MRT [7, 11] was 2.82 ± 0.13 h. The Tmax [7, 11] was 150 ± 33 min, the t1/2 [7, 11] was 148 ± 52 ^b min and the “Concentration in dialysate sample” value ([7]; blood dialysate, 140 min after molnupiravir 100 mg/kg i.v.) was 960 ng/mL. The Cmax [7, 12] was 116500 ± 3870 ng/mL, the MRT [7, 12] was 0.95 ± 0.1 h and the Tmax [7, 12] was 40 min. For the same molecule, the t1/2 [7, 12] was 45 ± 5 min, the “Time post-administration until which detected” value ([7]; dialysates of all organs) was 360 min and the “Concentration in dialysate sample” value ([7]; fetus dialysate, collected at 140 min) was 185 ng/mL. The “AUCtissue/AUCblood (biodistribution ratio)” value [7, 13] was 0.29 ± 0.11, the Cmax [7, 13] was 7.20 ± 2.10 ^b μg/mL and the MRT [7, 13] was 2.62 ± 0.167 h. The Tmax [7, 13] was 123 ± 11 ^b min, the t1/2 [7, 13] was 492 ± 305 ^b min and the “Concentration in dialysate sample” value ([7]; placenta dialysate, 80 min after administration) was 126.2 ng/mL. The “AUCtissue/AUCblood (biodistribution ratio)” value [7, 14] was 0.09 ± 0.01, the Cmax [7, 14] was 2.98 ± 0.42 ^b μg/mL and the MRT [7, 14] was 2.6 ± 0.167 h. The Tmax [7, 14] was 90 ± 16 min, the t1/2 [7, 14] was 138 ± 18 ^b min and the “Transfer ratio across the blood-placenta barrier” value ([7]; range over fetus, placenta, amniotic fluid) was 9–29%.

For `CC(C)C(=O)OC[C@H]1O[C@@H](n2ccc(NO)nc2=O)[C@H](O)[C@@H]1O` [Molnupiravir], the “Fetal finding at lower dose” value ([8]; 500 mg/kg) is listed as “decreased fetal body weight”, the “Fetal finding at high dose” value ([8]; 1000 mg/kg) is listed as “internal and skeletal malformations of the fetus” and the “NOAEL for maternal and developmental toxicity” value [8] is listed as 250 mg/kg. The “Finding at doses eight times the normal dose / expected exposure” value ([8]; pregnant rat model) was “developmental toxicity”, the AUC(0-inf) [4, 15] was 2770 ng·h/mL and the Cmax [4, 15] was 2140 ± 640 ng/mL. It also gave an MRT [4, 15] of 1.47 h, a half-life [4, 15] of 3.12 ± 0.833 h and an AUC(0-inf) [4, 16] of 49600 ng·h/mL. The Cmax [4, 16] was 261000 ± 111000 ng/mL, the MRT [4, 16] was 0.283 h and the clearance [4, 16] was 59.2 ± 22.6 mL/min/kg. The half-life [4, 16] was 0.2 ± 0.0167 h, the AUC(0-inf) [4, 17] was 1650 ng·h/mL and the Cmax [4, 17] was 2410 ± 180 ng/mL. The MRT [4, 17] was 0.833 h, the half-life [4, 17] was 0.433 ± 0.1 h and the AUC(0-inf) [4, 18] was 1880 ng·h/mL. For the same molecule, the Cmax [4, 18] was 1020 ± 190 ng/mL, the half-life [4, 18] was 3 ± 1.42 h and the MRT [4, 10] was 3.95 ± 1.48 h. The “Increase of the bioavailability of NHC” value [5] was “more than 90%”, the “Time up to which detected” value ([7]; blood, molnupiravir 100 mg/kg i.v.) was “up to 200 min” and the CL [7, 12] was 21.89 ± 2.99 mL/min/kg. For the same molecule, the “Time for the maximum concentration in the conceptus” value ([7]; conceptus, molnupiravir 100 mg/kg i.v.) was “approximately 40 min”, the Kp ([7]; female, Sprague-Dawley, rat, amniotic fluid (relative to blood), iv, 100 mg/kg) was 0.05 ± 0.01 and the concentration at 60 min ([7]; female, Sprague-Dawley, rat, amniotic fluid dialysate, intravenous, 100 mg/kg) was 1.48 ng/mL. It also gave an AUC(0-inf) [7, 19] of 4660 ng·h/mL, a Cmax [7, 19] of 2110 ± 380 ng/mL and a half-life [7, 19] of 13.8 ± 2.88 h. It also gave an MRT ([7]; female, Sprague-Dawley, rat, amniotic fluid, iv, 100 mg/kg) of 1.73 h, a concentration at 140 min ([7]; female, Sprague-Dawley, rat, blood dialysate, intravenous, 100 mg/kg) of 18.2 ng/mL and an AUC(0-inf) [7, 20] of 61600 ng·h/mL. It also gave a Cmax [7, 20] of 219000 ± 42300 ng/mL, a half-life [7, 20] of 0.183 ± 0.0333 h and an MRT ([7]; female, Sprague-Dawley, rat, blood, iv, 100 mg/kg) of 0.267 h. It also gave a Kp ([7]; female, Sprague-Dawley, rat, fetus (relative to blood), iv, 100 mg/kg) of 0.03 ± 0.01, a concentration at 140 min ([7]; female, Sprague-Dawley, rat, fetus dialysate, intravenous, 100 mg/kg) of 3.02 ng/mL and an AUC(0-inf) [7, 21] of 3310 ng·h/mL. The Cmax [7, 21] was 3540 ± 1320 ng/mL, the half-life [7, 21] was 0.483 ± 0.0833 h and the MRT ([7]; female, Sprague-Dawley, rat, fetus, iv, 100 mg/kg) was 0.7 h. It also gave a Kp ([7]; female, Sprague-Dawley, rat, placenta (relative to blood), iv, 100 mg/kg) of 0.02 ± 0.009, a concentration at 80 min ([7]; female, Sprague-Dawley, rat, placenta dialysate, intravenous, 100 mg/kg) of 15.1 ng/mL and an AUC(0-inf) [7, 22] of 2420 ng·h/mL. It also gave a Cmax [7, 22] of 2560 ± 730 ng/mL, a half-life [7, 22] of 1 ± 0.417 h and an MRT ([7]; female, Sprague-Dawley, rat, placenta, iv, 100 mg/kg) of 1.17 h. The “Time within which metabolized to NHC” value ([7]; molnupiravir 100 mg/kg i.v.) was at most 20 min.
